In data set [1] the target is T1, Cannabinoid receptor 2 (Homo sapiens, UniProt P34972). Description: Displacement of [3H]-CP55940 from human CB2 receptor after 1 hr by scintillation counting analysis. In general terms: In a radioligand displacement assay an active substance lowers the binding of a labelled ligand.
The target in a further data set is Cannabinoid receptor 1 (Homo sapiens, UniProt P21554). Description: Displacement of [3H]-CP55940 from human CB1 receptor after 1 hr by scintillation counting analysis.
Chain of Cannabinoid receptor 1 (P21554 whole entry): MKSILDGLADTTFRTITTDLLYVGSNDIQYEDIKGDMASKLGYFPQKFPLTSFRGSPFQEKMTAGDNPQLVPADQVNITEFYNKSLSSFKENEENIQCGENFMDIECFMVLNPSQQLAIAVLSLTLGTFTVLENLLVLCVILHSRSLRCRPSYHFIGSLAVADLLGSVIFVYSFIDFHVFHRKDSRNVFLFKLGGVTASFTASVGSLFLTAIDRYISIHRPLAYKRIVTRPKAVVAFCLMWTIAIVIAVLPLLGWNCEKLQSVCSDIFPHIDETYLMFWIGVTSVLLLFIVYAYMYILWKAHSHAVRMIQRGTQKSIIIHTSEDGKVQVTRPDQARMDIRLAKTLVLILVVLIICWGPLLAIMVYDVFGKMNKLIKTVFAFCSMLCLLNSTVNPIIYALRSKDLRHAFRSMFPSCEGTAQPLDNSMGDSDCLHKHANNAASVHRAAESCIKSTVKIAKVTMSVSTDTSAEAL
The next data set relates to MDCK-II. Description: Inhibition of MDR1 in MDCK2 cells at 10 uM after 30 mins by calcein AM uptake assay relative to control. Format: cell-based. As to conditions: Canis lupus familiaris. Summed up:
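MDR1-MDCKII cells; P-gp function read as cellular calcein AM uptake after 30 min incubation at 37 °C.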

Data set [2] is described as follows: Metabolic stability in human liver microsomes assessed as compound remaining at 1 uM after 60 mins. Format: ADME. As to conditions: read-out: Stability. Summed up: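 Compound (1 μM) incubated with human liver microsomes (0.3 mg/mL) at 37 °C, sampled at 0 and 60 min; percent remaining reported.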
For orientation: Liver microsomes are a subcellular fraction often used to study metabolism.

In a further data set the target is hERG (KCNH2) (Homo sapiens, UniProt Q12809). Description: Binding affinity to human ERG expressed in HEK293 cells assessed as inhibition of tail current at 1 uM after 5 to 10 mins by patch-clamp assay relative to control. Format: cell-based. As to conditions: HEK293 cells expressing human ERG. The gist of the method:
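hERG-expressing HEK 293 cells, conventional whole-cell patch clamp; compound at 1 μM applied cumulatively for 5–10 min at room temperature; tail current inhibition read.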

Data set [3] concerns the target T1, Cannabinoid receptor 2. Description: Agonist activity at human CB2 receptor after 1 hr by [35S]-GTPgammaS binding assay. The format is functional.
For data set [4], the system named is Mus musculus. Description: Anticolitis activity in TNBS-induced C57Bl6 mouse acute colitis model assessed as reduction of mortality rate at 0.1 to 10 mg/kg, po qd administered over 7 days, starting 2 days prior to TNBS challenge measured 5 days post TNBS challenge relative to vehicle-treated control. Format: functional, organism-based. Summed up: (§1)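 Mice given test article orally in carboxymethyl cellulose once daily at 0.1, 1 or 10 mg/kg for 7 days, beginning 2 days before TNBS colitis induction; vehicle-only (CMC) controls. Survival followed throughout; body weight loss, semiquantitative macroscopic colon score, histological score and colonic TNFα and IL-1β mRNA assessed at euthanasia 5 days after TNBS. Mean ± SEM, 10 mice per group.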

In data set [5] the test system is Mus musculus. Description: Anticolitis activity in po dosed TNBS-induced C57Bl6 mouse acute colitis model assessed as reduction of body weight loss administered as qd over 7 days, starting 2 days prior to TNBS challenge measured 5 days post TNBS challenge. The format is functional, organism-based. The gist of the method:
as §1

In data set [6] the test system is Mus musculus. Description: Anticolitis activity in po dosed TNBS-induced C57Bl6 mouse acute colitis model assessed as decrease in bowel thickness and areas of ulceration administered as qd over 7 days, starting 2 days prior to TNBS challenge measured 5 days post TNBS challenge. Format: functional, organism-based. The gist of the method:
as §1

Data set [7] relates to Mus musculus. Description: Anticolitis activity in TNBS-induced C57Bl6 mouse acute colitis model assessed as decrease in bowel thickness and areas of ulceration at 10 mg/kg, po qd administered over 7 days, starting 2 days prior to TNBS challenge measured 5 days post TNBS challenge (reference value: 4.9). The format is functional. Summed up: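 Mouse acute colitis induced by TNBS. Compound given orally in carboxymethyl cellulose (CMC) once daily at 0.1, 1 and 10 mg/kg for 7 days, starting 2 days before induction; controls received CMC alone. Mice euthanised 5 days after TNBS. Colon damage graded with a semiquantitative macroscopic score; mean ± SEM of 10 mice per group, compared with vehicle.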

The subject of data set [8] is Mus musculus. Description: Anticolitis activity in TNBS-induced C57Bl6 mouse acute colitis model assessed as decrease in degree of inflammation infiltrate, presence of erosion, ulceration, necrosis and depth, surface extension of lesions at 10 mg/kg, po qd administered over 7 days, starting 2 days prior to TNBS challenge measured 5 days post TNBS challenge by Giemsa staining relative to vehicle-treated control. The format is functional. Also on record: scale not given: the % may be the effect or the level left. The gist of the method: as §1

The test system of data set [9] is Mus musculus. Description: Anticolitis activity in TNBS-induced C57Bl6 mouse acute colitis model assessed as downregulation of IL-1beta mRNA expression in colon at 10 mg/kg, po qd administered over 7 days, starting 2 days prior to TNBS challenge measured 5 days post TNBS challenge by real-time PCR analysis. The format is functional, organism-based. Also on record: dose 10 mg/kg. Summed up: as §1
On the technique in general: Real-time PCR tracks product formation cycle by cycle.

Data set [10] has as its system Mus musculus. Description: Anticolitis activity in TNBS-induced C57Bl6 mouse acute colitis model assessed as downregulation of TNF-alpha mRNA expression in colon at 10 mg/kg, po qd administered over 7 days, starting 2 days prior to TNBS challenge measured 5 days post TNBS challenge by real-time PCR analysis. The format is functional, organism-based. Also on record: dose 10 mg/kg. The gist of the method:
as §1

Data set [11] in a line: Fraction unbound in human plasma after 18 hrs by equilibrium dialysis method. The format is ADME, cell-free. Summed up: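 Plasma protein binding by equilibrium dialysis, 18 h at 37 °C.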
The nature of data set [12]: Permeability across apical to basolateral side in human Caco2 cells at 10 uM after 60 mins. Conditions: Caco-2, read-out: permeability. Format: ADME, cell-based.

Calls of active or inactive are those of the source. The calls are words filed in the database; no cut-off is given here.

T1 sequence (P34972 whole entry): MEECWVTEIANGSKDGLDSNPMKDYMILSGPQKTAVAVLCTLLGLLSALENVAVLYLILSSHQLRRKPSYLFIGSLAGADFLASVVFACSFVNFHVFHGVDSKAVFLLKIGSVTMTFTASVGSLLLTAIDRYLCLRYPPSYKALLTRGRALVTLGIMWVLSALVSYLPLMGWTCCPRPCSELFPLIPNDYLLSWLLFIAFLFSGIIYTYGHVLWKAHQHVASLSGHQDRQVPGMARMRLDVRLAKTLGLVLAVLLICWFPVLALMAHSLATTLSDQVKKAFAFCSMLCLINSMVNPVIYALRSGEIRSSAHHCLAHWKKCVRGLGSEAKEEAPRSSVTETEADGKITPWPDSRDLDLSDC
Chain of hERG (KCNH2) (Q12809 whole entry): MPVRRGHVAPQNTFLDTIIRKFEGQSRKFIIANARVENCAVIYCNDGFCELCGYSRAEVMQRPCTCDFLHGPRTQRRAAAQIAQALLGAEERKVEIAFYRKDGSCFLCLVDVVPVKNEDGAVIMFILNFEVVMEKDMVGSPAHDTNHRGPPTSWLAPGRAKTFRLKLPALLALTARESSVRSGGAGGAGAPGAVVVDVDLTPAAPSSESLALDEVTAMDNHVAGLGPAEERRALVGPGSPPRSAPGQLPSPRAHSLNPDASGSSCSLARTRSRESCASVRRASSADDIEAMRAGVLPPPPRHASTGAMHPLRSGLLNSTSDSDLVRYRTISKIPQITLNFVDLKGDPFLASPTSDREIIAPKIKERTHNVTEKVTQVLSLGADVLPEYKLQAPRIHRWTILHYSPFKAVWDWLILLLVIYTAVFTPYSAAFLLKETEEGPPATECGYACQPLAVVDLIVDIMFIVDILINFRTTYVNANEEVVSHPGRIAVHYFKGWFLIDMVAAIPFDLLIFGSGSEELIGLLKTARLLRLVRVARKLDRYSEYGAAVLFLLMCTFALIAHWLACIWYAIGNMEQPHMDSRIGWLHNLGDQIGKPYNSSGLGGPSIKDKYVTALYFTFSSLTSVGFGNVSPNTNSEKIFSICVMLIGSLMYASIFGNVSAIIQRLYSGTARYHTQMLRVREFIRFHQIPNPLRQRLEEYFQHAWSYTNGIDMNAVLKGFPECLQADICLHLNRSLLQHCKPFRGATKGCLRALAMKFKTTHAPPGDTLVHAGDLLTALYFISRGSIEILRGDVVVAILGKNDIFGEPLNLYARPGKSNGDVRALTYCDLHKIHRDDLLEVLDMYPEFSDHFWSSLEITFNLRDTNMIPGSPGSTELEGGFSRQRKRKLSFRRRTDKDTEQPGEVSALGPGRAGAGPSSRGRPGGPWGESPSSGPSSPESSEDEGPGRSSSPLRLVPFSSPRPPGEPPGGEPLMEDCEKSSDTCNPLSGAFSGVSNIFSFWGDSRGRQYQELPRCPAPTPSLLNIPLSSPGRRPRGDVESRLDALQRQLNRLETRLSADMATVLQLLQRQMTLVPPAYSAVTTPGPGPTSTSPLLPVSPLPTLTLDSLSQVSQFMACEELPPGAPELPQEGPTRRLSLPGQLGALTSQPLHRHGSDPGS

Turning to `CCCCCn1c(-c2ccccc2)c2c(=O)n(Cc3ccccc3)nc-2c2ccccc21`, the Ki on Cannabinoid receptor 2 [1] and on Cannabinoid receptor 1 was > 3 µM in each case.
With `CCCCCn1cc2c(=O)n(-c3cccc(C(F)(F)F)c3)nc-2c2ccccc21`, the Ki on Cannabinoid receptor 2 [1] is 0.0292 µM; on Cannabinoid receptor 1 it was > 3 µM.
For `CCCCCn1cc2c(=O)n(-c3ccccc3)nc-2c2ccccc21`, in that order: 1.36 µM and > 3 µM.
Take `CCCCCn1cc(C(=O)NC23CC4CC(CC(C4)C2)C3)c(=O)c(-c2ccncc2)c1C`: the Ki at Cannabinoid receptor 1 is > 1 µM.
Regarding `CCCCCn1cc2c(=O)n(-c3ccc(OC)cc3)nc-2c2ccccc21`, the Ki at Cannabinoid receptor 2 [1] and at Cannabinoid receptor 1 was > 3 µM throughout.
With `CCCCCn1cc2c(=O)n(CC34CC5CC(CC(C5)C3)C4)nc-2c2ccccc21`, the inhibition with MDCK-II is 30.6%. For the same compound, the remaining at 1 h, 1 µM in data set [2] is 64%. In addition, at hERG (KCNH2), the inhibition at 1 µM came out at 35.5%. On Cannabinoid receptor 1, the Ki was > 3 µM. This compound yielded an Emax on Cannabinoid receptor 2 [3] of 163%. In addition, the outcome with Mus musculus [4] and in the data set with Mus musculus [9] was Active. The Activity entry in the data set with Mus musculus [5] is “Dose-dependent effect”; with Mus musculus [6] it was “Dose-dependent effect”; in the data set on Mus musculus [8] it was 65%. The “fold change (FC)” value with Mus musculus [7] came to 1.7. Also, the result in the data set with Mus musculus [10] was inactive. In [11], the fraction unbound at 18 h was < 1. Further, in data set [12], the Papp A→B at 1 h, 10 µM worked out at 0.8 ×10⁻⁶ cm/s.
For the compound `CCCCCn1c(-c2ccccc2)c2c(=O)[nH]nc-2c2ccccc21`, the Ki on Cannabinoid receptor 2 [1] and on Cannabinoid receptor 1 was > 3 µM throughout.
`CCCCCn1cc2c(=O)n(CCCc3ccccc3)nc-2c2ccccc21`: the inhibition constant Ki on Cannabinoid receptor 2 [1] and on Cannabinoid receptor 1 was > 3 µM each time.
`CCCCCn1cc2c(=O)n(C3CCCCC3)nc-2c2ccccc21` yielded an Emax at Cannabinoid receptor 2 [3] of 160%.
On Cannabinoid receptor 2 [3], `CCCCCn1cc2c(=O)n(CCC3CCCCC3)nc-2c2ccccc21` registered an Emax of 141%.
For `CCCCCn1cc(C(=O)NCC23CC4CC(CC(C4)C2)C3)c(=O)c2ccccc21`, the Ki at Cannabinoid receptor 2 [1] was 0.0216 µM; at Cannabinoid receptor 1, > 3 µM.
Compound `CCCCCn1cc2c(=O)n(CC3CCCCC3)nc-2c2ccccc21` came in with an Emax at Cannabinoid receptor 2 [3] of 149%.
As for `CCCCCn1c(-c2ccccc2)c2c(=O)n(-c3ccc(OC)cc3)nc-2c2ccccc21`, the Ki at Cannabinoid receptor 2 [1] and on Cannabinoid receptor 1 was > 3 µM each time.
On to `CCCCCn1c(-c2ccccc2)c2c(=O)n(CCCc3ccccc3)nc-2c2ccccc21`, for which the Ki at Cannabinoid receptor 2 [1] and at Cannabinoid receptor 1 was > 3 µM throughout.
Take `CCCCCn1c(-c2ccccc2)c2c(=O)n(-c3ccccc3)nc-2c2ccccc21`: the Ki on Cannabinoid receptor 2 [1] and on Cannabinoid receptor 1 was > 3 µM each time.
As for `CCCCCn1c(-c2ccccc2)c2c(=O)n(-c3cccc(C(F)(F)F)c3)nc-2c2ccccc21`, the Ki on Cannabinoid receptor 2 [1] and on Cannabinoid receptor 1 was > 3 µM in each case.
In the case of `CCCCCn1cc2c(=O)n(CCC34CC5CC(CC(C5)C3)C4)nc-2c2ccccc21`, the Ki at Cannabinoid receptor 1 is > 3 µM.

Usually Ki stands for a measure of affinity in units of concentration, obtained from inhibition or displacement. As a reminder, the inhibition is the percentage by which the read-out fell short of the control. A word on the Emax: it is the maximal effect, on the per cent scale that the assay sets. Broadly, the fraction unbound is free concentration divided by total concentration.

The record behind these values is ChEMBL document CHEMBL3421616, “Conformational Restriction Leading to a Selective CB2 Cannabinoid Receptor Agonist Orally Active Against Colitis” (ACS Med Chem Lett, 2015).
